Test results as given in ChEMBL document CHEMBL1649241, “Antimalarial activity of simalikalactone E, a new quassinoid from Quassia amara L. (Simaroubaceae)” (Antimicrob Agents Chemother, 2009).
pIC50: −log10 of the molar value.

Legend:
[1] = test system: Plasmodium vinckei petteri; test: Antiplasmodial activity against Plasmodium vinckei petteri infected in CD mouse assessed as suppression of parasitemia at 1 mg/kg/day, ip measured on day 5 post-infection by Giemsa staining; format: functional; settings: 120 h, route intraperitoneal
Outline: (§1)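 Four-day suppressive test in female CD mice (20 ± 2 g) infected with 10^6 P. vinckei petteri-infected erythrocytes on day 0. Groups of five were dosed i.p. (DMSO vehicle) or p.o. (carboxymethylcellulose vehicle) on days 0–3 at 0.5–20 mg/kg/day. Parasitemia was read from Giemsa-stained tail-blood smears (≥5,000 erythrocytes). % inhibition = (control − treated parasitemia)/control × 100.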

[2] = test system: Plasmodium vinckei petteri; test: Antiplasmodial activity against Plasmodium vinckei petteri infected in po dosed CD mouse assessed as mean survival time at 5 mg/kg/day, ip for 4 days measured upto day 21 post-infection; format: functional
Outline: (§2)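 Female CD mice were infected with 10^6 P. vinckei petteri-infected erythrocytes and dosed i.p. or p.o. on days 0–3, five per group. Survival was followed to day 21. Mean survival time is the area under the Kaplan–Meier survivor function. Where mice survived, an extended mean was obtained by exponential extension of the survivor function to zero. Comparisons used the log rank test.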

[3] = test system: Vero; test: Cytotoxicity against african green monkey Vero cells assessed as incorporation of [3H]hypoxanthine after 48 hrs; format: cell-based; settings: chlorocebus sabaeus
Outline: (§3)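 Vero, MCF7 and THP1 cells were grown under the P. falciparum culture conditions, except that 10% fetal calf serum replaced 5% human serum. Cells were incubated 48 h with serial drug dilutions. Growth was measured by [3H]hypoxanthine incorporation relative to untreated controls. IC50 is the mean ± SEM of ≥3 independent experiments.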

[4] = test system: Plasmodium vinckei petteri; test: Antiplasmodial activity against Plasmodium vinckei petteri infected in po dosed CD mouse assessed as extended mean survival time at 10 mg/kg/day, ip for 4 days; format: functional; outline: as §2
[5] = test system: Plasmodium vinckei petteri; test: Antiplasmodial activity against Plasmodium vinckei petteri infected in CD mouse assessed as suppression of parasitemia at 5 mg/kg/day, ip measured on day 5 post-infection by Giemsa staining; format: functional; settings: 120 h, route intraperitoneal; outline: as §1
[6] = test system: Plasmodium vinckei petteri; test: Antiplasmodial activity against Plasmodium vinckei petteri infected in CD mouse assessed as suppression of parasitemia at 10 mg/kg/day, ip measured on day 5 post-infection by Giemsa staining; format: functional; settings: 120 h, route intraperitoneal
Outline: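 Four-day suppressive test in female CD mice (20 ± 2 g) infected on day 0 with P. vinckei petteri-infected red blood cells in RPMI. Groups of five treated i.p. once daily, days 0–3; DMSO-only mice were the i.p. control. Parasitemia was counted on Giemsa-stained tail-blood smears (at least 5,000 erythrocytes). Inhibition % = (control − treated parasitemia)/control × 100.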

[7] = test system: MCF7; test: Cytotoxicity against human MCF7 cells assessed as incorporation of [3H]hypoxanthine after 48 hrs; format: cell-based; settings: mcf7, 48 h; outline: as §3
[8] = test system: THP-1; test: Cytotoxicity against human THP1 cells assessed as incorporation of [3H]hypoxanthine after 48 hrs; format: cell-based; settings: thp-1, 48 h; outline: as §3
[9] = test system: Plasmodium vinckei petteri; test: Antiplasmodial activity against Plasmodium vinckei petteri infected in po dosed CD mouse assessed as mean survival time at 10 mg/kg/day, ip for 4 days measured upto day 21 post-infection; format: functional; outline: as §2
[10] = test system: Plasmodium falciparum; test: Antiplasmodial activity against Plasmodium falciparum W2 gametocytes assessed as suppression of parasitemia […] by Giemsa staining; format: functional, organism-based
Outline: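 W2 gametocytogenesis was induced on day 0 by a modified Ifediba–Vanderberg method, with N-acetylglucosamine added on day 10. Increasing compound dilutions were added on day 13. On day 15, Giemsa-stained thin smears were counted (≥10,000 erythrocytes each) to estimate gametocytemia against untreated and reference-drug controls. IC50 is the mean ± SEM of ≥3 independent experiments.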

[11] = test system: Plasmodium falciparum; test: Antiplasmodial activity against Plasmodium falciparum W2 assessed as suppression of parasitemia after 4 hrs by Giemsa staining; format: functional, organism-based; settings: W2, 4 h
Outline: (§4)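 Asexual blood-stage P. falciparum growth inhibition, run by a modified Desjardins method. Parasites were grown by a modified Trager–Jensen culture and synchronized by magnetic enrichment plus 5% D-sorbitol lysis. F32 is chloroquine-sensitive; FcB1 and W2 are chloroquine-resistant. IC50 is the mean ± SEM of at least three independent experiments.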

[12] = test system: Plasmodium falciparum; test: Antiplasmodial activity against Plasmodium falciparum F32 assessed as suppression of parasitemia after 4 hrs by Giemsa staining; format: functional, organism-based; settings: F32, 4 h; outline: as §4
[13] = test system: Plasmodium falciparum; test: Antiplasmodial activity against Plasmodium falciparum FcB1/Columbia assessed as suppression of parasitemia after 4 hrs by Giemsa staining; format: functional, organism-based; outline: as §4
[14] = test system: Plasmodium berghei; test: Antiplasmodial activity against Plasmodium berghei infected in ip dosed mouse; format: functional
[15] = test system: Plasmodium yoelii yoelii; test: Antiplasmodial activity against Plasmodium yoelii yoelii infected in po dosed rodents; format: functional
[16] = test system: Plasmodium vinckei petteri; test: Antiplasmodial activity against Plasmodium vinckei petteri infected in po dosed CD mouse assessed as extended mean survival time at 1 mg/kg/day, po for 4 days measured upto day 21 post-infection; format: functional; outline: as §2
[17] = test system: Plasmodium vinckei petteri; test: Antiplasmodial activity against Plasmodium vinckei petteri infected in po dosed CD mouse assessed as mean survival time at 1 mg/kg/day, ip for 4 days measured upto day 21 post-infection; format: functional; outline: as §2
[18] = test system: Plasmodium vinckei petteri; test: Antiplasmodial activity against Plasmodium vinckei petteri infected in CD mouse assessed as suppression of parasitemia at 0.5 mg/kg/day, ip measured on day 5 post-infection by Giemsa staining; format: functional; settings: 120 h, route intraperitoneal; outline: as §1
[19] = test system: Plasmodium vinckei petteri; test: Antiplasmodial activity against Plasmodium vinckei petteri infected in po dosed CD mouse assessed as mean survival time at 0.5 mg/kg/day, ip for 4 days measured upto day 21 post-infection; format: functional; outline: as §2
[20] = test system: Plasmodium vinckei petteri; test: Antiplasmodial activity against Plasmodium vinckei petteri infected in ip dosed CD mouse assessed as suppression of parasitemia measured on day 5 post-infection by Giemsa staining; format: functional; settings: 120 h; outline: as §1
[21] = test system: Plasmodium vinckei petteri; test: Antiplasmodial activity against Plasmodium vinckei petteri infected in po dosed CD mouse assessed as mean survival time at 1 mg/kg/day, po for 4 days measured upto day 21 post-infection; format: functional; outline: as §2
[22] = test system: Plasmodium vinckei petteri; test: Antiplasmodial activity against Plasmodium vinckei petteri infected in CD mouse assessed as suppression of parasitemia at 10 mg/kg/day, po measured on day 5 post-infection by Giemsa staining; format: functional; settings: 120 h; outline: as §1
[23] = test system: Plasmodium vinckei petteri; test: Antiplasmodial activity against Plasmodium vinckei petteri infected in po dosed CD mouse assessed as extended mean survival time at 20 mg/kg/day, po for 4 days; format: functional; outline: as §2
[24] = test system: Plasmodium vinckei petteri; test: Antiplasmodial activity against Plasmodium vinckei petteri infected in po dosed CD mouse assessed as extended mean survival time at 1 mg/kg/day, ip for 4 days; format: functional; outline: as §2
[25] = test system: Plasmodium vinckei petteri; test: Antiplasmodial activity against Plasmodium vinckei petteri infected in po dosed CD mouse assessed as extended mean survival time at 10 mg/kg/day, po for 4 days; format: functional; outline: as §2
[26] = test system: Plasmodium vinckei petteri; test: Antiplasmodial activity against Plasmodium vinckei petteri infected in po dosed CD mouse assessed as suppression of parasitemia measured on day 5 post-infection by Giemsa staining; format: functional; settings: 120 h; outline: as §1
[27] = test system: Plasmodium vinckei petteri; test: Antiplasmodial activity against Plasmodium vinckei petteri infected in CD mouse assessed as suppression of parasitemia at 1 mg/kg/day, po measured on day 5 post-infection by Giemsa staining; format: functional; settings: 120 h; outline: as §1
[28] = test system: Plasmodium vinckei petteri; test: Antiplasmodial activity against Plasmodium vinckei petteri infected in CD mouse assessed as suppression of parasitemia at 20 mg/kg/day, po measured on day 5 post-infection by Giemsa staining; format: functional; settings: 120 h; outline: as §1
[29] = test system: Plasmodium vinckei petteri; test: Antiplasmodial activity against Plasmodium vinckei petteri infected in po dosed CD mouse assessed as mean survival time at 10 mg/kg/day, po for 4 days measured upto day 21 post-infection; format: functional; outline: as §2
[30] = test system: Plasmodium vinckei petteri; test: Antiplasmodial activity against Plasmodium vinckei petteri infected in po dosed CD mouse assessed as extended mean survival time at 0.5 mg/kg/day, ip for 4 days; format: functional; outline: as §2
[31] = test system: Plasmodium vinckei petteri; test: Antiplasmodial activity against Plasmodium vinckei petteri infected in po dosed CD mouse assessed as extended mean survival time at 5 mg/kg/day, ip for 4 days; format: functional; outline: as §2

## CCN(CC)CCCC(C)Nc1ccnc2cc(Cl)ccc12 (stereo not drawn) [CHLOROQUINE]
[1]
  inhibition in vivo at 1 mg/kg/day: ≤ 0%
[2]
  MST: 12.8 days
[3]
  Activity: > 0.5 µM
[4]
  MST: 43.87 days
[5]
  inhibition in vivo at 5 mg/kg/day: 100%
[6]
  inhibition in vivo at 10 mg/kg/day: 100%
[7]
  Activity: > 500 nM
[8]
  Activity: > 500 nM
[9]
  MST: 19.2 days

## COc1cc(NC(C)CCCN)c2ncccc2c1 (stereo not drawn) [PRIMAQUINE]
[10]
  pIC50: 5.05
[11]
  pIC50: 5.15
[3]
  Activity: 340 µM
[12]
  pIC50: 5.21
[13]
  pIC50: 5.05

## CC[C@@H](C)C(=O)O[C@H]1C(=O)O[C@@H]2C[C@H]3C(C)=CC(=O)[C@@H](O)[C@]3(C)[C@H]3[C@@H](O)[C@H](O)[C@]4(C)OC[C@]32[C@@H]14 [SIMALIKALACTONE D]
[3]
  Activity: 0.058 µM
[7]
  Activity: < 20 nM
[8]
  Activity: < 2 nM
[14]
  ED50: 0.2 mg/kg/day
[15]
  ED50: 3.7 mg/kg/day

## CC[C@H](C)C(=O)O[C@@H]1[C@H]2C(C)=CC(=O)[C@@H](O)[C@]2(C)[C@H]2[C@@H](O)[C@H](O)[C@@]3(C)OC[C@@]24[C@@H]1OC(=O)[C@H](OC(=O)[C@@H](C)CC)[C@@H]34 [SIMALIKALACTONE E]
[10]
  pIC50: 5.95
[1]
  inhibition in vivo at 1 mg/kg/day: 98%
[2]
  MST: 11.4 days
[16]
  MST: 13.61 days
[17]
  MST: 18.6 days
[17]; Plasmodium vinckei
  ED50: 3 mg/kg/day
[18]
  inhibition in vivo at 0.5 mg/kg/day: 59%
[3]
  Activity: 6.574 µM
[19]
  MST: 16.4 days
[20]
  ED50: 0.5 mg/kg/day
[21]
  MST: 11 days
[22]
  inhibition in vivo at 10 mg/kg/day: 95%
[23]
  MST: 16.41 days
[5]
  inhibition in vivo at 5 mg/kg/day: 100%
[24]
  MST: 93.89 days
[7]
  Activity: 47 nM
[8]
  Activity: 33 nM
[25]
  MST: 15.01 days
[26]
  ED50: 1 mg/kg/day
[27]
  inhibition in vivo at 1 mg/kg/day: 55%
[28]
  inhibition in vivo at 20 mg/kg/day: 100%
[29]
  MST: 12.4 days
[30]
  MST: 41.07 days
[31]
  MST: 20.57 days
